Experimental findings from ChEMBL document CHEMBL4477166, “18β-Glycyrrhetinic Acid Derivatives Possessing a Trihydroxylated A Ring Are Potent Gram-Positive Antibacterial Agents” (2016) are described below.

One experiment relates to Streptomyces scabiei. Briefly: Antibacterial activity against Streptomyces scabiei CGMCC4.7610246 by microdilution assay. The format is functional. The method, boiled down:
(§1)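 Turbidimetric broth microdilution. Log-phase cells were washed and resuspended in broth (LB at 37 °C for B. subtilis and S. aureus; oat bran broth at 28 °C for S. scabies) and seeded at 1 × 10⁵ CFU/mL. Twofold serial dilutions were made with DMSO ≤1% (v/v). A620 was read, then plates were incubated with vigorous shaking. MIC was the lowest concentration with no apparent growth versus vehicle-only medium without cells. Run in triplicate.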

Experiment [1] deals with Pseudomonas aeruginosa. Nature of the experiment: Antibacterial activity against multi-drug resistant Pseudomonas aeruginosa at 100 uM measured after 5 to 6 hrs by microdilution assay. The format is functional, organism-based. The gist of the method: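 Log-phase cells seeded at 1 × 10⁵ CFU/mL. Single-dose screen at 100 μM, with DMSO cosolvent at most 1% v/v. Growth measured turbidimetrically at 620 nm, before and after incubation with vigorous shaking.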
On the technique in general: Broth dilution looks for growth in wells or tubes with falling amounts of substance.

Experiment [2] concerns Pseudomonas aeruginosa. Briefly: Antibacterial activity against Pseudomonas aeruginosa at 100 uM measured after 5 to 6 hrs by microdilution assay. Format: functional, organism-based.
A further experiment concerns Escherichia coli. Briefly: Antibacterial activity against Escherichia coli at 100 uM measured after 5 to 6 hrs by microdilution assay. Format: functional, organism-based.
Experiment [3] relates to Staphylococcus aureus. Nature of the experiment: Antibacterial activity against methicillin-resistant Staphylococcus aureus by microdilution assay. The format is functional. The gist of the method:
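Log-phase cells seeded at 1 × 10⁵ CFU/mL. Twofold serial dilutions made in broth with DMSO cosolvent, at most 1% v/v. Turbidity read at 620 nm before and after incubation with vigorous shaking. MIC is the lowest concentration with no apparent growth versus the medium-plus-vehicle control. Run in triplicate.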

In the next experiment the test system is Bacillus subtilis. Briefly: Antibacterial activity against Bacillus subtilis ATCC 6051 by microdilution assay. The format is functional. The method, boiled down:
as §1

The test system of experiment [4] is Staphylococcus aureus. Briefly: Antibacterial activity against Staphylococcus aureus ATCC 25923 by microdilution assay. The format is functional. The gist of the method:
as §1

Values after ≈ are worked out from the molar mass of the structure shown. Active and inactive are the calls of the source. The rule behind the calls is not given here.

As to `CC1(C)[C@@H](O)[C@@H](O)[C@H](O)[C@]2(C)[C@H]3C(=O)C=C4[C@@H]5C[C@@](C)(C(=O)O)CC[C@]5(C)CC[C@@]4(C)[C@]3(C)CC[C@@H]12`, the MIC with Streptomyces scabiei, in the experiment with Staphylococcus aureus [3], in the experiment on Bacillus subtilis and in the experiment with Staphylococcus aureus [4] was more than 50 µg/mL throughout. Also, the outcome in the experiment on Pseudomonas aeruginosa [1], with Pseudomonas aeruginosa [2] and with Escherichia coli was inactive.

On to `CCCOC(=O)[C@@]1(C)CC[C@]2(C)CC[C@]3(C)C(=CC(=O)[C@@H]4[C@@]5(C)[C@@H](O)[C@H](O)[C@H](O)C(C)(C)[C@@H]5CC[C@]43C)[C@@H]2C1`, for which the MIC (in general, the least concentration at which growth counts as inhibited) in the experiment with Streptomyces scabiei is 4.3 µg/mL (≈ 7.89 µM); with Staphylococcus aureus [3] it was 2 µg/mL (≈ 3.67 µM); in the experiment on Bacillus subtilis it was more than 34.8 µg/mL; against Staphylococcus aureus [4] it was 4.3 µg/mL (≈ 7.89 µM). Moreover, the outcome in the experiment with Pseudomonas aeruginosa [1], with Pseudomonas aeruginosa [2] and with Escherichia coli was inactive.

For `CC1(C)C(=O)CC[C@]2(C)[C@H]3C(=O)C=C4[C@@H]5C[C@@](C)(C(=O)OCc6ccccc6)CC[C@]5(C)CC[C@@]4(C)[C@]3(C)CC[C@@H]12`, the MIC in the experiment on Streptomyces scabiei, against Staphylococcus aureus [3], with Bacillus subtilis and with Staphylococcus aureus [4] was more than 50 µg/mL in each case. The outcome with Pseudomonas aeruginosa [1], in the experiment on Pseudomonas aeruginosa [2] and in the experiment on Escherichia coli was inactive.

With `CC1(C)[C@@H](O)CC[C@]2(C)[C@H]3C(=O)C=C4[C@@H]5C[C@@](C)(C(=O)OCc6ccccc6)CC[C@]5(C)CC[C@@]4(C)[C@]3(C)CC[C@@H]12`, the MIC against Streptomyces scabiei, in the experiment with Staphylococcus aureus [3], against Bacillus subtilis and with Staphylococcus aureus [4] was more than 50 µg/mL throughout. Also, the outcome in the experiment on Pseudomonas aeruginosa [1], with Pseudomonas aeruginosa [2] and in the experiment on Escherichia coli was inactive.

Take `CC1(C)[C@@H](O)[C@@H](O)[C@H](O)[C@]2(C)[C@H]3C(=O)C=C4[C@@H]5C[C@@](C)(C(=O)OCc6ccccc6)CC[C@]5(C)CC[C@@]4(C)[C@]3(C)CC[C@@H]12`: the MIC against Streptomyces scabiei was more than 37.8 µg/mL; against Staphylococcus aureus [3], 4 µg/mL (≈ 6.75 µM); against Bacillus subtilis, more than 37.8 µg/mL; in the experiment with Staphylococcus aureus [4], more than 37.8 µg/mL. The outcome with Pseudomonas aeruginosa [1], in the experiment with Pseudomonas aeruginosa [2] and in the experiment on Escherichia coli was inactive.

On to `CCCCCCCCCCCCCCCOC(=O)[C@@]1(C)CC[C@]2(C)CC[C@]3(C)C(=CC(=O)[C@@H]4[C@@]5(C)[C@@H](O)[C@H](O)[C@H](O)C(C)(C)[C@@H]5CC[C@]43C)[C@@H]2C1`, for which the MIC in the experiment with Streptomyces scabiei, against Staphylococcus aureus [3], in the experiment on Bacillus subtilis and in the experiment with Staphylococcus aureus [4] was more than 50 µg/mL throughout. Besides, the outcome with Pseudomonas aeruginosa [1], in the experiment on Pseudomonas aeruginosa [2] and with Escherichia coli was inactive.

Regarding `CC1(C)[C@@H](O)[C@@H]2O[C@@H]2[C@]2(C)[C@H]3CC=C4[C@@H]5C[C@@](C)(C(=O)OCc6ccccc6)CC[C@]5(C)CC[C@@]4(C)[C@]3(C)CC[C@@H]12`, the minimum inhibitory concentration (MIC) in the experiment with Streptomyces scabiei, against Staphylococcus aureus [3], in the experiment with Bacillus subtilis and against Staphylococcus aureus [4] was more than 50 µg/mL throughout. The outcome with Pseudomonas aeruginosa [1], in the experiment on Pseudomonas aeruginosa [2] and in the experiment on Escherichia coli was inactive.

As to `CC1(C)[C@@H](O)[C@@H](O)[C@H](O)[C@]2(C)[C@H]3CC=C4[C@@H]5C[C@@](C)(C(=O)OCc6ccc([N+](=O)[O-])cc6)CC[C@]5(C)CC[C@@]4(C)[C@]3(C)CC[C@@H]12`, the minimal inhibitory concentration (MIC) in the experiment with Streptomyces scabiei, against Staphylococcus aureus [3], with Bacillus subtilis and with Staphylococcus aureus [4] was more than 50 µg/mL each time. Besides, the outcome with Pseudomonas aeruginosa [1], in the experiment on Pseudomonas aeruginosa [2] and with Escherichia coli was inactive.

Regarding `CC1(C)[C@@H](O)[C@@H]2O[C@@H]2[C@]2(C)[C@H]3C(=O)C=C4[C@@H]5C[C@@](C)(C(=O)OCc6ccccc6)CC[C@]5(C)CC[C@@]4(C)[C@]3(C)CC[C@@H]12`, the MIC with Streptomyces scabiei, against Staphylococcus aureus [3], in the experiment with Bacillus subtilis and against Staphylococcus aureus [4] was more than 50 µg/mL each time. Moreover, the outcome with Pseudomonas aeruginosa [1], with Pseudomonas aeruginosa [2] and with Escherichia coli was inactive.

For the molecule `CCCCOC(=O)[C@@]1(C)CC[C@]2(C)CC[C@]3(C)C(=CC[C@@H]4[C@@]5(C)[C@@H](O)[C@H](O)[C@H](O)C(C)(C)[C@@H]5CC[C@]43C)[C@@H]2C1`, the MIC with Streptomyces scabiei was 4.3 µg/mL (≈ 7.89 µM); with Staphylococcus aureus [3] it was more than 32 µg/mL; against Bacillus subtilis, more than 34.8 µg/mL; in the experiment on Staphylococcus aureus [4], more than 34.8 µg/mL. The result in the experiment on Pseudomonas aeruginosa [1], with Pseudomonas aeruginosa [2] and with Escherichia coli was inactive.

As to `CCCCCOC(=O)[C@@]1(C)CC[C@]2(C)CC[C@]3(C)C(=CC[C@@H]4[C@@]5(C)[C@@H](O)[C@H](O)[C@H](O)C(C)(C)[C@@H]5CC[C@]43C)[C@@H]2C1`, the MIC with Streptomyces scabiei, against Staphylococcus aureus [3], in the experiment with Bacillus subtilis and in the experiment with Staphylococcus aureus [4] was more than 50 µg/mL throughout. Also, the outcome in the experiment with Pseudomonas aeruginosa [1], in the experiment on Pseudomonas aeruginosa [2] and with Escherichia coli was inactive.

Turning to `CC(C)OC(=O)[C@@]1(C)CC[C@]2(C)CC[C@]3(C)C(=CC(=O)[C@@H]4[C@@]5(C)[C@@H](O)[C@H](O)[C@H](O)C(C)(C)[C@@H]5CC[C@]43C)[C@@H]2C1`, the minimum inhibitory concentration (MIC) in the experiment on Streptomyces scabiei was more than 34.8 µg/mL; in the experiment with Staphylococcus aureus [3] it was 8 µg/mL (≈ 14.7 µM); against Bacillus subtilis, more than 34.8 µg/mL; with Staphylococcus aureus [4], more than 34.8 µg/mL. Also, the result in the experiment on Pseudomonas aeruginosa [1], in the experiment with Pseudomonas aeruginosa [2] and with Escherichia coli was inactive.

Turning to `CC1(C)[C@@H](O)[C@@H](O)[C@H](O)[C@]2(C)[C@H]3C(=O)C=C4[C@@H]5C[C@@](C)(C(=O)OCc6ccccc6[N+](=O)[O-])CC[C@]5(C)CC[C@@]4(C)[C@]3(C)CC[C@@H]12`, the MIC in the experiment on Streptomyces scabiei, with Staphylococcus aureus [3], against Bacillus subtilis and in the experiment on Staphylococcus aureus [4] was more than 50 µg/mL each time. The result with Pseudomonas aeruginosa [1], with Pseudomonas aeruginosa [2] and in the experiment with Escherichia coli was inactive.

Regarding `CC1(C)[C@@H](O)[C@@H](O)[C@H](O)[C@]2(C)[C@H]3C(=O)C=C4[C@@H]5C[C@@](C)(C(=O)OCc6ccccc6Cl)CC[C@]5(C)CC[C@@]4(C)[C@]3(C)CC[C@@H]12`, the MIC in the experiment on Streptomyces scabiei, with Staphylococcus aureus [3], against Bacillus subtilis and with Staphylococcus aureus [4] was more than 50 µg/mL each time. The result in the experiment on Pseudomonas aeruginosa [1], in the experiment with Pseudomonas aeruginosa [2] and in the experiment on Escherichia coli was inactive.

With `CC1(C)[C@H](O)[C@@H]2O[C@@H]2[C@]2(C)[C@H]3CC=C4[C@@H]5C[C@@](C)(C(=O)OCc6ccccc6)CC[C@]5(C)CC[C@@]4(C)[C@]3(C)CC[C@@H]12`, the MIC against Streptomyces scabiei, against Staphylococcus aureus [3], with Bacillus subtilis and with Staphylococcus aureus [4] was more than 50 µg/mL each time. For the same molecule, the outcome in the experiment with Pseudomonas aeruginosa [1], in the experiment on Pseudomonas aeruginosa [2] and in the experiment on Escherichia coli was inactive.

For `CC1(C)[C@@H](O)[C@@H](O)[C@H](O)[C@]2(C)[C@H]3CC=C4[C@@H]5C[C@@](C)(C(=O)O)CC[C@]5(C)CC[C@@]4(C)[C@]3(C)CC[C@@H]12`, the MIC is 31.2 µg/mL (≈ 63.8 µM) with Streptomyces scabiei, more than 32 µg/mL against Staphylococcus aureus [3], more than 31.2 µg/mL against Bacillus subtilis and 15.6 µg/mL (≈ 31.9 µM) against Staphylococcus aureus [4]. The outcome in the experiment on Pseudomonas aeruginosa [1], with Pseudomonas aeruginosa [2] and in the experiment on Escherichia coli was inactive.

With `CC1(C)C(=O)[C@@H]2O[C@@H]2[C@]2(C)[C@H]3C(=O)C=C4[C@@H]5C[C@@](C)(C(=O)OCc6ccccc6)CC[C@]5(C)CC[C@@]4(C)[C@]3(C)CC[C@@H]12`, the minimal inhibitory concentration (MIC) with Streptomyces scabiei, with Staphylococcus aureus [3], against Bacillus subtilis and in the experiment with Staphylococcus aureus [4] was more than 50 µg/mL in each case. Also, the result in the experiment on Pseudomonas aeruginosa [1], in the experiment with Pseudomonas aeruginosa [2] and in the experiment on Escherichia coli was inactive.

As for `CC1(C)C(=O)C=C[C@]2(C)[C@H]3CC=C4[C@@H]5C[C@@](C)(C(=O)OCc6ccccc6)CC[C@]5(C)CC[C@@]4(C)[C@]3(C)CC[C@@H]12`, the minimal inhibitory concentration (MIC) is 34.6 µg/mL (≈ 63.7 µM) against Streptomyces scabiei, more than 32 µg/mL in the experiment with Staphylococcus aureus [3], more than 34.6 µg/mL in the experiment on Bacillus subtilis and more than 34.6 µg/mL in the experiment on Staphylococcus aureus [4]. Besides, the result in the experiment on Pseudomonas aeruginosa [1], with Pseudomonas aeruginosa [2] and with Escherichia coli was inactive.

Regarding `CC1(C)[C@@H](O)[C@@H](O)[C@H](O)[C@]2(C)[C@H]3CC=C4[C@@H]5C[C@@](C)(C(=O)OCc6ccc(Cl)cc6)CC[C@]5(C)CC[C@@]4(C)[C@]3(C)CC[C@@H]12`, the MIC against Streptomyces scabiei, against Staphylococcus aureus [3], in the experiment with Bacillus subtilis and against Staphylococcus aureus [4] was more than 50 µg/mL each time. Besides, the result in the experiment with Pseudomonas aeruginosa [1], in the experiment with Pseudomonas aeruginosa [2] and with Escherichia coli was inactive.
